ChEMBL document CHEMBL1629436, “Synthesis and biological evaluation of new camptothecin derivatives obtained by modification of position 20” (Bioorg Med Chem, 2010)
The source made the active and inactive calls.

Columns and labels:
A-431 = assay: Cytotoxicity against human A431 cells after 72 hrs by trypan blue assay; type: functional, cell-based; conditions: A-431, 72 h
Summary of the method: (§1)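 A-431, HeLa and HL-60 cells at 4×10^4 per well, incubated 24 h. HeLa and A-431 then received fresh medium. Graded compound concentrations were added for a further 72 h at 37 °C, 5% CO2. Viability was counted by Trypan blue exclusion. IC50 is the concentration giving 50% reduction in cell number versus control: ≥3 independent experiments, triplicate samples, mean ± SD.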

HeLa = assay: Cytotoxicity against human HeLa cells after 72 hrs by trypan blue assay; type: functional, cell-based; summary of the method: as §1
HL-60 = assay: Cytotoxicity against human HL60 cells after 72 hrs by trypan blue assay; type: functional, cell-based; conditions: HL-60, 72 h; summary of the method: as §1
HUVEC [1] = assay: Antiangiogenic activity in HUVEC cocultured with human PaSMC assessed as inhibition of capillary-like network formation at 25 nM after 72 hrs; type: functional, cell-based
Summary of the method: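 RFP-expressing HUVEC (early passage, passage 5) co-seeded with pulmonary artery vSMC (5×10^4 PaSMC plus 10×10^3 HUVEC per well) in EGM-2, briefly spun at 200 g and allowed to attach for 3 h. Compounds were added at final 2–200 nM, two replicates per concentration, at 37 °C, 5% CO₂. Network was imaged at 72 h with automated imaging, and tube length was quantified by image analysis.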

A2C12 [2] = assay: Cytotoxicity against mouse A2C12 cells after 24 to 96 hrs by MTS assay; type: functional, cell-based
Summary of the method: (§2)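 Mouse transgenic lines plated at 10^3 cells/well and left 24 h to attach. Drugs diluted in medium were added for 24 or 96 h. CellTiter 96 AQueous One (MTS) reagent was then added for 1 h at 37 °C, with absorbance read at 490 nm. Each condition was run in quintuplicate, and cytotoxicity was expressed as percent of controls.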

yB8 [3] = assay: Cytotoxicity against mouse yB8 cells after 24 to 96 hrs by MTS assay; type: functional, cell-based; summary of the method: as §2
yD12 [4] = assay: Cytotoxicity against mouse yD12 cells after 24 to 96 hrs by MTS assay; type: functional, cell-based; summary of the method: as §2
Mus musculus [5] = organism: Mus musculus; assay: Cytotoxicity against mouse betaD10 cells after 24 to 96 hrs by MTS assay; type: functional, cell-based; summary of the method: as §2
yA7 [6] = assay: Cytotoxicity against mouse yA7 cells after 24 to 96 hrs by MTS assay; type: functional, cell-based; summary of the method: as §2
yA3 [7] = assay: Cytotoxicity against mouse yA3 cells after 24 to 96 hrs by MTS assay; type: functional, cell-based; summary of the method: as §2
B3 [8] = assay: Cytotoxicity against mouse B3 cells after 24 to 96 hrs by MTS assay; type: functional, cell-based; summary of the method: as §2
Mus musculus [9] = organism: Mus musculus; assay: Cytotoxicity against mouse betaD5 cells after 24 to 96 hrs by MTS assay; type: functional, cell-based; summary of the method: as §2
A2B1 [10] = assay: Cytotoxicity against mouse A2B1 cells after 24 to 96 hrs by MTS assay; type: functional, cell-based; summary of the method: as §2
Craf/Cmyc [11] = assay: Cytotoxicity against mouse Craf/Cmyc cells after 24 to 96 hrs by MTS assay; type: functional, cell-based; summary of the method: as §2
Nucleic Acid = assay: Binding affinity to salmon testes DNA by linear flow dichroism analysis; type: nucleic-acid assay; conditions: Salmonidae
Summary of the method: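 Salmon testes DNA (1.9 × 10^-3 M) in ETN buffer (10 mM Tris, 10 mM NaCl, 1 mM EDTA, pH 7). Linear dichroism spectra were recorded at 25 °C over a range of [drug]/[DNA] ratios on a spectropolarimeter converted for LD.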

Bos taurus = organism: Bos taurus; assay: Inhibition of calf thymus topoisomerase 1-mediated relaxation of supercoiled pBR322 at 100 uM after 60 mins using ethidium bromide staining by agarose gel electrophoresis
Summary of the method: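 Supercoiled pBR322 (0.25 µg) with 2 U calf thymus topoisomerase I and test compound, 60 min at 37 °C in 20 µl reaction buffer. Stopped with SDS/bromophenol blue/glycerol plus 50 µg/mL proteinase K, 30 min at 37 °C. Run on 1% agarose at room temperature, stained with ethidium bromide 1 µg/mL in TAE, imaged under UV.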

[12] = molecular target: DNA topoisomerase 2-alpha (Homo sapiens) (UniProt P11388); assay: Inhibition of human recombinant topoisomerase 2alpha-mediated relaxation of supercoiled pBR322 after 60 mins using ethidium bromide staining by agarose gel electrophoresis
DNA topoisomerase 2-alpha (Homo sapiens), sequence (P11388 whole entry): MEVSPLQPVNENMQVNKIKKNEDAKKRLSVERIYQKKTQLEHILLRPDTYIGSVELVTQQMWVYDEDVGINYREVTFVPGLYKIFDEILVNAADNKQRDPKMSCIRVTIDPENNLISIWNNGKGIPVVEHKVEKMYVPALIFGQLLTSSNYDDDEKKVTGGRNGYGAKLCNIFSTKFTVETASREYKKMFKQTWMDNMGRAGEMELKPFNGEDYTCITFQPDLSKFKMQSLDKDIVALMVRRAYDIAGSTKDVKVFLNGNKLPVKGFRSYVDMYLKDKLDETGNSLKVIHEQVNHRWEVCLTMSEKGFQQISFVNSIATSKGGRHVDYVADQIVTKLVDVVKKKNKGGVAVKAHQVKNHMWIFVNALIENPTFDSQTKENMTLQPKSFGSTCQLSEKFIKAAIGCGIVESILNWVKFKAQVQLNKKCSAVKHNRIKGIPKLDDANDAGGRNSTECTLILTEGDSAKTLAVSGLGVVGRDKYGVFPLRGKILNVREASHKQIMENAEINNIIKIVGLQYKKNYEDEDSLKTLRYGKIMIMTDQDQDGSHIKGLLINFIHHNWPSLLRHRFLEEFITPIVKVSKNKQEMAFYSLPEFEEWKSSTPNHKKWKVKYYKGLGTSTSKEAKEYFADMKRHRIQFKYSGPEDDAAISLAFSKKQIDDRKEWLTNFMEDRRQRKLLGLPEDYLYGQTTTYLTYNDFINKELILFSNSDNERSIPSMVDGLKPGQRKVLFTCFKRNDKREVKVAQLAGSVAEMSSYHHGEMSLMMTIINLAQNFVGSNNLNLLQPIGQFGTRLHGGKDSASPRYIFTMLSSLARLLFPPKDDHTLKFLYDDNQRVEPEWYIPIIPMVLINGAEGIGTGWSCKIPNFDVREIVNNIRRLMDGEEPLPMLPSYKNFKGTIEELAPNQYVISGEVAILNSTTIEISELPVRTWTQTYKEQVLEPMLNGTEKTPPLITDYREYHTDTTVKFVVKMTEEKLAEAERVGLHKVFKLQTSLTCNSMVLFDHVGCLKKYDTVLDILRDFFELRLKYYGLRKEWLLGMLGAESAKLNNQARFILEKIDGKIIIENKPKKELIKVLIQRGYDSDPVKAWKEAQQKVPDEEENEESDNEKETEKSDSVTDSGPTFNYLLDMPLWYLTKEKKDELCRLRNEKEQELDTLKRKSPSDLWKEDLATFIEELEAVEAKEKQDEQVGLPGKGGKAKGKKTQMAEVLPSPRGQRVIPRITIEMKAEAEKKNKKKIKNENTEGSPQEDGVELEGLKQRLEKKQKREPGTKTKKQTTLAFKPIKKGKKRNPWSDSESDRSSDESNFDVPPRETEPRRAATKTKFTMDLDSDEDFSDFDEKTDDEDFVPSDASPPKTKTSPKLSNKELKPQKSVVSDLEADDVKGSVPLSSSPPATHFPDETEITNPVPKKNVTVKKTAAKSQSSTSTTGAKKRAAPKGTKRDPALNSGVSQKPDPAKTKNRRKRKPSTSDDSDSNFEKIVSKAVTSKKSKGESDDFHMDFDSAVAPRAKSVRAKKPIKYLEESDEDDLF
Summary of the method: (§3)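 Supercoiled pBR322 (0.25 µg) with 1 U human recombinant topoisomerase IIα and test compound, 60 min at 37 °C in 20 µl reaction buffer. Stopped with SDS/bromophenol blue/glycerol plus 50 µg/mL proteinase K, 30 min at 37 °C. Separated on 1% agarose at room temperature, ethidium bromide stained (1 µg/mL, TAE), UV-visualized.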

[13] = molecular target: DNA topoisomerase 2-alpha (Homo sapiens) (UniProt P11388); assay: Inhibition of human recombinant topoisomerase 2alpha-mediated relaxation of supercoiled pBR322 at 100 uM after 60 mins using ethidium bromide staining by agarose gel electrophoresis; summary of the method: as §3
A2B1 [14] = assay: Induction apoptosis in mouse A2B1 cells assessed as relative caspase activity at 10 uM/L after 2 hrs by rhodamine 110 fluorescence assay; type: functional, cell-based
Summary of the method: (§4)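 Cells were pretreated with compound (10 µmol/L) for 2 h. The cell-permeable caspase substrate (Asp)2-rhodamine 110 (10 µmol/L) was then added for 2 h more. Caspase cleavage releases fluorescent rhodamine 110, and the read-out was mean fluorescence.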

A2C12 [15] = assay: Induction apoptosis in mouse A2C12 cells assessed as relative caspase activity at 10 uM/L after 2 hrs by rhodamine 110 fluorescence assay; type: functional, cell-based; summary of the method: as §4
B3 [16] = assay: Induction apoptosis in mouse B3 cells assessed as relative caspase activity at 10 uM/L after 2 hrs by rhodamine 110 fluorescence assay; type: functional, cell-based; summary of the method: as §4
Mus musculus [17] = organism: Mus musculus; assay: Induction apoptosis in mouse betaD5 cells assessed as relative caspase activity at 10 uM/L after 2 hrs by rhodamine 110 fluorescence assay; type: functional, cell-based; summary of the method: as §4
Mus musculus [18] = organism: Mus musculus; assay: Induction apoptosis in mouse betaD10 cells assessed as relative caspase activity at 10 uM/L after 2 hrs by rhodamine 110 fluorescence assay; type: functional, cell-based; summary of the method: as §4
Craf/Cmyc [19] = assay: Induction apoptosis in mouse Craf/Cmyc cells assessed as relative caspase activity at 10 uM/L after 2 hrs by rhodamine 110 fluorescence assay; type: functional; summary of the method: as §4
yA3 [20] = assay: Induction apoptosis in mouse yA3 cells assessed as relative caspase activity at 10 uM/L after 2 hrs by rhodamine 110 fluorescence assay; type: functional, cell-based; summary of the method: as §4
yA7 [21] = assay: Induction apoptosis in mouse yA7 cells assessed as relative caspase activity at 10 uM/L after 2 hrs by rhodamine 110 fluorescence assay; type: functional, cell-based; summary of the method: as §4
yB8 [22] = assay: Induction apoptosis in mouse yB8 cells assessed as relative caspase activity at 10 uM/L after 2 hrs by rhodamine 110 fluorescence assay; type: functional, cell-based; summary of the method: as §4
yD1 [23] = assay: Induction apoptosis in mouse yD1 cells assessed as relative caspase activity at 10 uM/L after 2 hrs by rhodamine 110 fluorescence assay; type: functional, cell-based; summary of the method: as §4
yD12 [24] = assay: Induction apoptosis in mouse yD12 cells assessed as relative caspase activity at 10 uM/L after 2 hrs by rhodamine 110 fluorescence assay; type: functional, cell-based; summary of the method: as §4
A2B1 [25] = assay: Induction apoptosis in mouse A2B1 cells assessed as ROS production at 10 uM/L using DCFH-DA by flow cytometry relative to control; type: functional, cell-based
Summary of the method: (§5)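 Transgenic mouse cells exposed to compound at 10 µmol/L. ROS generation was measured by flow cytometry using the probe DCFH-DA.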

A2C12 [26] = assay: Induction apoptosis in mouse A2C12 cells assessed as ROS production at 10 uM/L using DCFH-DA by flow cytometry relative to control; type: functional, cell-based; summary of the method: as §5
B3 [27] = assay: Induction apoptosis in mouse B3 cells assessed as ROS production at 10 uM/L using DCFH-DA by flow cytometry relative to control; type: functional, cell-based; summary of the method: as §5
Mus musculus [28] = organism: Mus musculus; assay: Induction apoptosis in mouse betaD5 cells assessed as ROS production at 10 uM/L using DCFH-DA by flow cytometry relative to control; type: functional, cell-based; summary of the method: as §5
Mus musculus [29] = organism: Mus musculus; assay: Induction apoptosis in mouse betaD10 cells assessed as ROS production at 10 uM/L using DCFH-DA by flow cytometry relative to control; type: functional, cell-based; summary of the method: as §5
Craf/Cmyc [30] = assay: Induction apoptosis in mouse Craf/Cmyc cells assessed as ROS production at 10 uM/L using DCFH-DA by flow cytometry relative to control; type: functional, cell-based; summary of the method: as §5
yA3 [31] = assay: Induction apoptosis in mouse yA3 cells assessed as ROS production at 10 uM/L using DCFH-DA by flow cytometry relative to control; type: functional, cell-based; summary of the method: as §5
yA7 [32] = assay: Induction apoptosis in mouse yA7 cells assessed as ROS production at 10 uM/L using DCFH-DA by flow cytometry relative to control; type: functional, cell-based; summary of the method: as §5
yB8 [33] = assay: Induction apoptosis in mouse yB8 cells assessed as ROS production at 10 uM/L using DCFH-DA by flow cytometry relative to control; type: functional, cell-based; summary of the method: as §5
yD1 [34] = assay: Induction apoptosis in mouse yD1 cells assessed as ROS production at 10 uM/L using DCFH-DA by flow cytometry relative to control; type: functional, cell-based; summary of the method: as §5
yD12 [35] = assay: Induction apoptosis in mouse yD12 cells assessed as ROS production at 10 uM/L using DCFH-DA by flow cytometry relative to control; type: functional, cell-based; summary of the method: as §5
HUVEC [36] = assay: Antiangiogenic activity in HUVEC cocultured with human PaSMC assessed as inhibition of capillary-like network formation up to 200 nM after 72 hrs; type: functional, cell-based
Summary of the method: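 Primary HUVEC (passage 5, retrovirally labelled with RFP) and pulmonary artery vSMC (passage 5) co-seeded at 5×10^4 PaSMC plus 10×10^3 HUVEC per well in EGM-2, briefly spun at 200 g, attached 3 h. Compounds were then added at final 2–200 nM, two replicates per concentration. Networks formed over 72 h at 37 °C, 5% CO2, followed by automated imaging and image analysis of tube formation.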

CC[C@@]1(O)C(=O)OCc2c1cc1n(c2=O)Cc2cc3ccccc3nc2-1 [CAMPTOTHECIN]
active: inhibition (HUVEC [1])
17 nM: IC50 (HL-60)
11 nM: IC50 (A-431)
8.9 nM: IC50 (HeLa)

CC[C@@]1(OC(=O)NCCN2C(=O)CCSSCCC2=O)C(=O)OCc2c1cc1n(c2=O)Cc2cc3ccccc3nc2-1
active: Activity (A2C12 [2]) | Activity (yB8 [3]) | Activity (yD12 [4]) | Activity (Mus musculus [5]) | Activity (yA7 [6]) | Activity (yA3 [7]) | Activity (B3 [8]) | Activity (Mus musculus [9]) | Activity (A2B1 [10]) | Activity (Craf/Cmyc [11]) | Activity [12] Dose-dependent effect | Activity [13]
8100 nM: IC50 (HL-60)
12000 nM: IC50 (HeLa)
inactive: Activity (Nucleic Acid) | Activity (Bos taurus) | Activity (A2B1 [14]) | Activity (A2C12 [15]) | Activity (B3 [16]) | Activity (Mus musculus [17]) | Activity (Mus musculus [18]) | Activity (Craf/Cmyc [19]) | Activity (yA3 [20]) | Activity (yA7 [21]) | Activity (yB8 [22]) | Activity (yD1 [23]) | Activity (yD12 [24]) | Activity (A2B1 [25]) | Activity (A2C12 [26]) | Activity (B3 [27]) | Activity (Mus musculus [28]) | Activity (Mus musculus [29]) | Activity (Craf/Cmyc [30]) | Activity (yA3 [31]) | Activity (yA7 [32]) | Activity (yB8 [33]) | Activity (yD1 [34]) | Activity (yD12 [35]) | Activity (HUVEC [36])
2970 nM: IC50 (A-431)
